These results are taken from PMC8668982 (The Journal of Biological Chemistry, 2021).

Positions count from the first letter of the chain named.

Assay [1] concerns the target T1, TnIYD (Thermotoga neapolitana, UniProt B9K712).
T1 sequence (B9K712 1-186): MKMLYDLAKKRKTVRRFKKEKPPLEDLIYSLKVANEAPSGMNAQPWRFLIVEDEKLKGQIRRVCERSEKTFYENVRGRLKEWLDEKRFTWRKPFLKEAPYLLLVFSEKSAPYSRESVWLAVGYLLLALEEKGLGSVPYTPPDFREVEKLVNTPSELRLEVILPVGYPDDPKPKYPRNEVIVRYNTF
Description: Catalytic dehalogenation, steady-state kinetics. The assay is classed as biochemical. The settings on record: for Km / kcat: substrate of TnIYD.

In assay [2] the target is T1, TnIYD. Description: Active site ligand binding by quenching of FMNox fluorescence, wild-type TnIYD.
The next assay concerns IYD from mesophiles. Particulars: cited from earlier work.
Another assay deals with T2, TnIYD Y112A (Thermotoga neapolitana, UniProt B9K712, Y112A).
T2 sequence (B9K712 1-186 Y112A): T1 sequence (B9K712 1-186) with Y112A
As to the kind of experiment: Active site ligand binding by quenching of FMNox fluorescence, Y112A variant. A digest of the protocol:
(§1)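 C-terminal His6-tagged T. neapolitana IYD variants, made by mutagenesis, were expressed in E. coli Rosetta2 and purified on Ni-NTA. They were incubated with ~300 μM FMN and quantified by bound-FMN A450. Excitation was 450 nm and emission 516–526 nm. Dilution-corrected F/F0 versus ligand was fit to a two-state binding isotherm.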

The next assay deals with T3, TnIYD M41A/Y112A (Thermotoga neapolitana, UniProt B9K712, M41A/Y112A).
T3 sequence (B9K712 1-186 M41A/Y112A): T1 sequence (B9K712 1-186) with M41A, Y112A
The assay is classed as binding. The method, boiled down: as §1

Another assay concerns the target T4, TnIYD M41K (Thermotoga neapolitana, UniProt B9K712, M41K).
T4 sequence (B9K712 1-186 M41K): T1 sequence (B9K712 1-186) with M41K
Description: Active site ligand binding by quenching of FMNox fluorescence, M41K variant. A digest of the protocol:
as §1

A further assay has as its target T5, TnIYD Y112A/W82A/F88A (Thermotoga neapolitana, UniProt B9K712, F88A/W82A/Y112A).
T5 sequence (B9K712 1-186 W82A/F88A/Y112A): T1 sequence (B9K712 1-186) with W82A, F88A, Y112A
The assay is classed as binding. The method, boiled down: as §1

The target of another assay is T6, TnIYD M41F (Thermotoga neapolitana, UniProt B9K712, M41F).
T6 sequence (B9K712 1-186 M41F): T1 sequence (B9K712 1-186) with M41F
Description: Active site ligand binding by quenching of FMNox fluorescence, M41F variant. The method, boiled down:
as §1

A further assay has as its target T7, TnIYD M41A (Thermotoga neapolitana, UniProt B9K712, M41A).
T7 sequence (B9K712 1-186 M41A): T1 sequence (B9K712 1-186) with M41A
Description: Active site ligand binding by quenching of FMNox fluorescence, M41A variant. The method, boiled down:
as §1

For the compound `Oc1ccccc1I` [2-IP, 2-iodophenol], at TnIYD [1] (25 °C), the “difference in Km values for I-Tyr and 2-IP” value is 19,000 fold; the “difference of kcat relative to the kcat value of I-Tyr” value was found to be 2 fold; the “efficiency (kcat/Km) relative to that for iodotyrosine” value was “less than 0.01%”; the Michaelis constant (Km) – broadly, the substrate concentration at which the rate is half of its maximum – is 4.2 mM. The catalytic constant (kcat) – broadly, the maximal rate divided by the concentration of active sites – on TnIYD [1] (25 °C) was found to be 0.014 ± 0.001 s⁻¹. For the same compound, on TnIYD [1] (60 °C vs 25 °C), the “increase of kcat at 60 °C relative to 25 °C” value is on record as “less than 8 fold”. For the same compound, at TnIYD [1] (60 °C), the Km was determined as 6.6 mM and the kcat is 0.108 ± 0.005 s⁻¹. At TnIYD [1] (at both temperatures (25 °C and 60 °C)), the “kcat/Km smaller than that for I-Tyr” value is “more than 10,000 fold”. For the same compound, on TnIYD [2], the Kd (as a rule, the constant that tells how readily two partners part at equilibrium) came out at 31 ± 1 µM.
Take `N[C@@H](Cc1ccc(O)cc1)C(=O)O` [Tyr, tyrosine]: in the assay with IYD from mesophiles, the “affinity of Tyr to IYD from mesophiles” value is listed as “too weak to measure”. Besides, the dissociation constant Kd on TnIYD Y112A turned out to be 0.9 ± 0.1 µM; on TnIYD M41A/Y112A, 0.95 ± 0.09 µM; at TnIYD M41K, 7.4 ± 0.2 µM; at TnIYD Y112A/W82A/F88A it was 1200 ± 20 µM; at TnIYD [2], 0.45 ± 0.07 µM; on TnIYD M41F it was 0.09 ± 0.06 µM. At TnIYD M41A, the affinity, expressed as Kd, was 1.6 ± 0.2 µM. Moreover, the “decrease of affinity by M41A/Y112A variant relative to wt TnIYD” value at TnIYD M41A/Y112A (25 °C) turned out to be 2 fold. Besides, at TnIYD M41K (25 °C), the “decrease of affinity by M41K variant relative to wt TnIYD” value turned out to be 16 fold. For the same compound, the “weakening of binding by W82A/F88A/Y112A triple mutant relative to wt TnIYD” value on TnIYD Y112A/W82A/F88A (25 °C) was “more than 2600 fold”. Besides, the “enhancement of binding by M41F variant relative to wt TnIYD” value on TnIYD M41F (25 °C) was 5 fold. The “weakening of affinity by M41A substitution relative to wt TnIYD” value at TnIYD M41A (25 °C) amounted to 3.6 fold.
